Test results from ChEMBL document CHEMBL5712076, “A TGFβ-PRMT5-MEP50 axis regulates cancer cell invasion through histone H3 and H4 arginine methylation coupled transcriptional activation and repression” (Oncogene, 2017).
The source made the active and inactive calls. No cut-off for these calls is given here.

How the values were obtained:
A549 [1] = test: Anticancer activity in human A549 cells assessed as TGFbeta1-induced cell morphology change for 4 days by microscopic analysis; type: functional, cell-based; conditions: dose 500.0 nM, time 4.0 day
Outline: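 A549 cells were given or not given 500 nM for 4 days and 10 nM TGFβ1 for 2 days. Cell morphology was imaged by microscopy, with inserts at higher magnification.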

A549 [2] = test: Anticancer activity against human A549 cells assessed as decrease in cell migration at 500 nM for 4 days by crystal violet staining based matrigel assay; type: functional; conditions: time 4.0 day
[3] = target: Protein arginine N-methyltransferase 5 (Homo sapiens) (UniProt O14744); test: Inhibition of PRMT5 in TGFbeta1-stimulated human HS578T cells assessed as decrease in H4R3me2s protein expression at 500 nM for 4 days by immunoblot analysis; type: cell-based; conditions: Hs-578T, time 4.0 day
Outline: (§1)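 Immunoblots of A549 or HS578T cells given or not given 10 nM TGFβ1 for 2 days and 500 nM inhibitor for 4 days. Probes were histone methylarginine marks and EMT-related proteins.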

NCI-H1339 = test: Anticancer activity against human NCI-H1339 cells assessed as decrease in TGFbeta1-induced cell invasion at 500 nM for 4 days by crystal violet staining based matrigel assay; type: functional; conditions: time 4.0 day
[4] = target: Protein arginine N-methyltransferase 5 (Homo sapiens) (UniProt O14744); test: Inhibition of PRMT5 in human IMR-90 cells assessed as effect on histone […] methylation for 4 days by immunoblot analysis; type: cell-based; conditions: time 4.0 day
[5] = target: Protein arginine N-methyltransferase 5 (Homo sapiens) (UniProt O14744); test: Inhibition of PRMT5 in TGFbeta1-stimulated human A549 cells assessed as increase in snail protein expression at 500 nM for 4 days by immunoblot analysis; type: cell-based; conditions: time 4.0 day; outline: as §1
[6] = target: Protein arginine N-methyltransferase 5 (Homo sapiens) (UniProt O14744); test: Inhibition of PRMT5 in TGFbeta1-stimulated human A549 cells assessed as decrease in H4R3me2s protein expression at 500 nM for 4 days by immunoblot analysis; type: cell-based; conditions: time 4.0 day; outline: as §1
[7] = target: Protein arginine N-methyltransferase 5 (Homo sapiens) (UniProt O14744); test: Inhibition of PRMT5 in human IMR-90 cells assessed as effect on SmD3 methylation for 4 days by immunoblot analysis; type: cell-based; conditions: time 4.0 day
NCI-H460 = test: Anticancer activity against human NCI-H460 cells assessed as decrease in TGFbeta1-induced cell invasion at 500 nM for 4 days by crystal violet staining based matrigel assay; type: functional; conditions: time 4.0 day
[8] = target: Protein arginine N-methyltransferase 5 (Homo sapiens) (UniProt O14744); test: Inhibition of PRMT5 in TGFbeta1-stimulated human HS578T cells assessed as decrease in H3R2me1 protein expression at 500 nM for 4 days by immunoblot analysis; type: cell-based; conditions: Hs-578T, time 4.0 day; outline: as §1
[9] = target: Protein arginine N-methyltransferase 5 (Homo sapiens) (UniProt O14744); test: Inhibition of PRMT5 in TGFbeta1-stimulated human A549 cells assessed as decrease in H3R2me2s protein expression at 500 nM for 4 days by immunoblot analysis; type: cell-based; conditions: time 4.0 day; outline: as §1
Hs-578T = test: Anticancer activity against human Hs-578T cells assessed as decrease in TGFbeta1-induced cell invasion at 500 nM for 4 days by crystal violet staining based matrigel assay; type: functional; conditions: time 4.0 day
Outline: (§2)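 Matrigel invasion through 8 μm pores in A549, SK-MES-1 or HS578T cells, with or without 500 nM inhibitor for 4 days and with or without 10 nM TGFβ1 for 2 days. Invaded cells on the membrane underside were stained with crystal violet, imaged by phase-contrast at 20X and counted. Mean ± S.E.M. of three independent experiments; one-way ANOVA.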

[10] = target: Protein arginine N-methyltransferase 5 (Homo sapiens) (UniProt O14744); test: Inhibition of PRMT5 in TGFbeta1-stimulated human A549 cells assessed as decrease in H3R2me1 protein expression at 500 nM for 4 days by immunoblot analysis; type: cell-based; conditions: time 4.0 day; outline: as §1
[11] = target: Protein arginine N-methyltransferase 5 (Homo sapiens) (UniProt O14744); test: Inhibition of PRMT5 in human A549 cells assessed as decrease in histone […] methylation at 0.01 to 5 uM for 4 days by immunoblot analysis; type: cell-based; conditions: dose 0.01-5 µM, time 4.0 day
Outline: (§3)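 A549 cells were exposed to 0, 10 nM, 100 nM, 500 nM, 1 μM or 5 μM for 4 days. Lysates were blotted for SYM10 (methylated SmD3) and GAPDH. Extracted histones were blotted for H4R3me2s and H3, with DB71 staining of the histones.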

A549 [12] = test: Anticancer activity against human A549 cells assessed as decrease in cell invasion at 500 nM for 4 days by crystal violet staining based matrigel assay; type: functional; conditions: time 4.0 day
Outline: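 A549 cells were exposed to 500 nM for 0 or 4 days, then run in a Matrigel invasion assay through 8 μm porous polycarbonate membranes. Crystal violet-stained invaded cells on the underside were imaged by phase-contrast at 20X and quantified. Three independent experiments, mean ± S.E.M., one-way ANOVA.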

IMR-90 = test: Cytotoxicity against human IMR-90 cells assessed as effect on cell viability at 500 nM for 4 days by microscopic analysis; type: toxicity, cell-based; conditions: imr-90, 96 h, 0.5 µM, time 4 day
A549 [13] = test: Cytotoxicity against human A549 cells assessed as decrease in cell viability at 500 nM for 4 days by microscopic analysis; type: functional, cell-based; conditions: time 4.0 day
[14] = target: Protein arginine N-methyltransferase 5 (Homo sapiens) (UniProt O14744); test: Inhibition of PRMT5 in human A549 cells assessed as decrease in SmD3 methylation at 0.01 to 5 uM for 4 days by immunoblot analysis; type: cell-based; conditions: dose 0.01-5 µM, time 4.0 day; outline: as §3
A549 [15] = test: Anticancer activity against human A549 cells assessed as decrease in TGFbeta1-induced cell invasion at 500 nM for 4 days by crystal violet staining based matrigel assay; type: functional; conditions: time 4.0 day; outline: as §2
SK-MES-1 = test: Anticancer activity against human SK-MES-1 cells assessed as decrease in TGFbeta1-induced cell invasion at 500 nM for 4 days by crystal violet staining based matrigel assay; type: functional; conditions: time 4.0 day; outline: as §2
[16] = target: Protein arginine N-methyltransferase 5 (Homo sapiens) (UniProt O14744); test: Inhibition of PRMT5 in TGFbeta1-stimulated human A549 cells assessed as decrease in decrease in E-cadherin protein expression at 500 nM for 4 days by immunoblot analysis; type: cell-based; conditions: time 4.0 day; outline: as §1
[17] = target: Protein arginine N-methyltransferase 5 (Homo sapiens) (UniProt O14744); test: Inhibition of PRMT5 in TGFbeta1-stimulated human HS578T cells assessed as decrease in H3R2me2s protein expression at 500 nM for 4 days by immunoblot analysis; type: cell-based; conditions: Hs-578T, time 4.0 day; outline: as §1
[18] = target: Protein arginine N-methyltransferase 5 (Homo sapiens) (UniProt O14744); test: Inhibition of PRMT5 in TGFbeta1-stimulated human A549 cells assessed as increase in vimentin protein expression at 500 nM for 4 days by immunoblot analysis; type: cell-based; conditions: time 4.0 day; outline: as §1

Sequence of Protein arginine N-methyltransferase 5 (Homo sapiens) (O14744 whole entry): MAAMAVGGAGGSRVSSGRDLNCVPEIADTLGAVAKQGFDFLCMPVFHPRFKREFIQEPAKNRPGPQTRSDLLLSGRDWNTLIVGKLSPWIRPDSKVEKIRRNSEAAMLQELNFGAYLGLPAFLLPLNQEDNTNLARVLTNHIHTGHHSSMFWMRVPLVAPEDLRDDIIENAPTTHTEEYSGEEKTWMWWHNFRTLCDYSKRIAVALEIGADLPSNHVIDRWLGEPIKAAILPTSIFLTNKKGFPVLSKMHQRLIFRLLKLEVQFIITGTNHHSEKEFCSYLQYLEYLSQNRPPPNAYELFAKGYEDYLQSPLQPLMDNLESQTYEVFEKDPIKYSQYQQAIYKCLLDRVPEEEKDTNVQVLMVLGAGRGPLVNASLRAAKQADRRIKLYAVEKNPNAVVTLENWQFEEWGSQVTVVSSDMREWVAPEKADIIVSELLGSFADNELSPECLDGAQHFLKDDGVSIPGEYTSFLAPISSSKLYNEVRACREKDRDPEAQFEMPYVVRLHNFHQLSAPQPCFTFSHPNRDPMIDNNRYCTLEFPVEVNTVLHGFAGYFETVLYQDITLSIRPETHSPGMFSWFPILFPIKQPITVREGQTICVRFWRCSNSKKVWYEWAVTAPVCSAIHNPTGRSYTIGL

O=C(NC[C@H](O)CN1CCc2ccccc2C1)c1ccnc(NC2CCC2)c1
Activity (A549 [1]): Active | inhibition (A549 [2]): Active | inhibition [3]: Active | inhibition (NCI-H1339): Active | inhibition [4]: inactive | inhibition [5]: Active | inhibition [6]: Active | inhibition [7]: inactive | inhibition (NCI-H460): Active | inhibition [8]: Active | inhibition [9]: Active | inhibition (Hs-578T): Active | inhibition [10]: Active | inhibition [11]: Active | inhibition (A549 [12]): Active | Activity (IMR-90): Non-Toxic | inhibition (A549 [13]): Active | inhibition [14]: Active | inhibition (A549 [15]): Active | inhibition (SK-MES-1): Active | inhibition [16]: Active | inhibition [17]: Active | inhibition [18]: Active
